Measurements: ChEMBL document CHEMBL5058577, “EUbOPEN Chemogenomics Library 2 (Multiplex)” (2022)

Tested on: U2OS
Assay: Multiplex assay against U2OS
Format: toxicity, cell-based
Conditions: human
How it was run: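 At seeding, live cells were stained with Hoechst33342, BioTracker Green Microtubule Cytoskeleton Dye, MitoTracker Red and Annexin V Alexa Fluor 680. After compound addition they were imaged on a CQ1 microscope at 37°C and 5% CO2, and CellPathfinder machine-learning gating sorted them into Hoechst high-intensity objects or normal cells, with normal cells further split into healthy, pyknosed or fragmented nuclei and pyknosed cells into mitotic or apoptotic. Tubulin, mitochondrial-mass and membrane-permeability phenotypes are given as per cents of cells with healthy nuclei.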

[1] = 12 h, 1 µM, compound concentration 1 uM, replicate 1
[2] = 12 h, 1 µM, compound concentration 1 uM, replicate 2
[3] = 12 h, 10 µM, compound concentration 10 uM, replicate 1
[4] = 12 h, 10 µM, compound concentration 10 uM, replicate 2
[5] = 24 h, 1 µM, compound concentration 1 uM, replicate 1
[6] = 24 h, 1 µM, compound concentration 1 uM, replicate 2
[7] = 24 h, 10 µM, compound concentration 10 uM, replicate 1
[8] = 24 h, 10 µM, compound concentration 10 uM, replicate 2
[9] = 48 h, 1 µM, compound concentration 1 uM, replicate 1
[10] = 48 h, 1 µM, compound concentration 1 uM, replicate 2
[11] = 48 h, 10 µM, compound concentration 10 uM, replicate 1
[12] = 48 h, 10 µM, compound concentration 10 uM, replicate 2

`CCc1nn2c(C)cc(C)nc2c1Cc1ccc(-c2nnc(C3CCNCC3)o2)cc1` was tested, and the “Population Apoptotic (%)” value [1] was 42%, the “Population Fragmented Nuclei (%)” value [1] was 28% and the “Population Healthy Nuclei (%)” value [1] was 60%. For the same compound, the “Population Hoechst High Intensity Objects (%)” value [1] was 3%, the “Population Membrane Permeable-Phenotype (%)” value [1] was 12% and the “Population Mitochondria Different-Phenotype (%)” value [1] was 10%. The “Population Mitotic Cells (%)” value [1] was 57%, the “Population Normal (%)” value [1] was 96% and the “Population Pyknosed Nuclei (%)” value [1] was 10%. For the same compound, the “Population Tubulin-Different-Phenotype (%)” value [1] was 11%, the “Total Cell Count” value [1] was 251 and the “Population Apoptotic (%)” value [2] was 85%. The “Population Fragmented Nuclei (%)” value [2] was 9%, the “Population Healthy Nuclei (%)” value [2] was 84% and the “Population Hoechst High Intensity Objects (%)” value [2] was 2%. For the same compound, the “Population Membrane Permeable-Phenotype (%)” value [2] was 14%, the “Population Mitochondria Different-Phenotype (%)” value [2] was 17% and the “Population Mitotic Cells (%)” value [2] was 14%. For the same compound, the “Population Normal (%)” value [2] was 97%, the “Population Pyknosed Nuclei (%)” value [2] was 6% and the “Population Tubulin-Different-Phenotype (%)” value [2] was 4%. The “Total Cell Count” value [2] was 110, the “Population Apoptotic (%)” value [3] was 68% and the “Population Fragmented Nuclei (%)” value [3] was 24%. For the same compound, the “Population Healthy Nuclei (%)” value [3] was 55%, the “Population Hoechst High Intensity Objects (%)” value [3] was 5% and the “Population Membrane Permeable-Phenotype (%)” value [3] was 26%. The “Population Mitochondria Different-Phenotype (%)” value [3] was 43%, the “Population Mitotic Cells (%)” value [3] was 31% and the “Population Normal (%)” value [3] was 94%. The “Population Pyknosed Nuclei (%)” value [3] was 20%, the “Population Tubulin-Different-Phenotype (%)” value [3] was 28% and the “Total Cell Count” value [3] was 214. The “Population Apoptotic (%)” value [4] was 77%, the “Population Fragmented Nuclei (%)” value [4] was 8% and the “Population Healthy Nuclei (%)” value [4] was 76%. The “Population Hoechst High Intensity Objects (%)” value [4] was 2%, the “Population Membrane Permeable-Phenotype (%)” value [4] was 30% and the “Population Mitochondria Different-Phenotype (%)” value [4] was 62%. For the same compound, the “Population Mitotic Cells (%)” value [4] was 22%, the “Population Normal (%)” value [4] was 97% and the “Population Pyknosed Nuclei (%)” value [4] was 14%. The “Population Tubulin-Different-Phenotype (%)” value [4] was 44%, the “Total Cell Count” value [4] was 129 and the “Population Apoptotic (%)” value [5] was 80%. For the same compound, the “Population Fragmented Nuclei (%)” value [5] was 26%, the “Population Healthy Nuclei (%)” value [5] was 63% and the “Population Hoechst High Intensity Objects (%)” value [5] was 2%. The “Population Membrane Permeable-Phenotype (%)” value [5] was 4%, the “Population Mitochondria Different-Phenotype (%)” value [5] was 6% and the “Population Mitotic Cells (%)” value [5] was 20%. The “Population Normal (%)” value [5] was 97%, the “Population Pyknosed Nuclei (%)” value [5] was 10% and the “Population Tubulin-Different-Phenotype (%)” value [5] was 3%. The “Total Cell Count” value [5] was 296, the “Population Apoptotic (%)” value [6] was 87% and the “Population Fragmented Nuclei (%)” value [6] was 13%. The “Population Healthy Nuclei (%)” value [6] was 80%, the “Population Hoechst High Intensity Objects (%)” value [6] was 3% and the “Population Membrane Permeable-Phenotype (%)” value [6] was 7%. The “Population Mitochondria Different-Phenotype (%)” value [6] was 12%, the “Population Mitotic Cells (%)” value [6] was 12% and the “Population Normal (%)” value [6] was 96%. The “Population Pyknosed Nuclei (%)” value [6] was 6%, the “Total Cell Count” value [6] was 130 and the “Population Apoptotic (%)” value [7] was 77%. For the same compound, the “Population Fragmented Nuclei (%)” value [7] was 24%, the “Population Healthy Nuclei (%)” value [7] was 55% and the “Population Hoechst High Intensity Objects (%)” value [7] was 3%. The “Population Membrane Permeable-Phenotype (%)” value [7] was 9%, the “Population Mitochondria Different-Phenotype (%)” value [7] was 40% and the “Population Mitotic Cells (%)” value [7] was 22%. For the same compound, the “Population Normal (%)” value [7] was 96%, the “Population Pyknosed Nuclei (%)” value [7] was 19% and the “Population Tubulin-Different-Phenotype (%)” value [7] was 7%. For the same compound, the “Total Cell Count” value [7] was 236, the “Population Apoptotic (%)” value [8] was 71% and the “Population Fragmented Nuclei (%)” value [8] was 15%. The “Population Healthy Nuclei (%)” value [8] was 71%, the “Population Membrane Permeable-Phenotype (%)” value [8] was 16% and the “Population Mitochondria Different-Phenotype (%)” value [8] was 61%. The “Population Mitotic Cells (%)” value [8] was 28%, the “Population Pyknosed Nuclei (%)” value [8] was 13% and the “Population Tubulin-Different-Phenotype (%)” value [8] was 28%. For the same compound, the “Total Cell Count” value [8] was 163, the “Population Apoptotic (%)” value [9] was 90% and the “Population Fragmented Nuclei (%)” value [9] was 17%. The “Population Healthy Nuclei (%)” value [9] was 71%, the “Population Hoechst High Intensity Objects (%)” value [9] was 2% and the “Population Membrane Permeable-Phenotype (%)” value [9] was 6%. For the same compound, the “Population Mitochondria Different-Phenotype (%)” value [9] was 2%, the “Population Mitotic Cells (%)” value [9] was 10% and the “Population Normal (%)” value [9] was 97%. For the same compound, the “Population Pyknosed Nuclei (%)” value [9] was 10%, the “Population Tubulin-Different-Phenotype (%)” value [9] was 4% and the “Total Cell Count” value [9] was 376. The “Population Apoptotic (%)” value [10] was 85%, the “Population Fragmented Nuclei (%)” value [10] was 12% and the “Population Healthy Nuclei (%)” value [10] was 72%. The “Population Membrane Permeable-Phenotype (%)” value [10] was 7%, the “Population Mitochondria Different-Phenotype (%)” value [10] was 6% and the “Population Mitotic Cells (%)” value [10] was 14%. The “Population Pyknosed Nuclei (%)” value [10] was 14%, the “Total Cell Count” value [10] was 187 and the “Population Apoptotic (%)” value [11] was 82%. The “Population Fragmented Nuclei (%)” value [11] was 24%, the “Population Healthy Nuclei (%)” value [11] was 55% and the “Population Hoechst High Intensity Objects (%)” value [11] was 2%. The “Population Membrane Permeable-Phenotype (%)” value [11] was 10%, the “Population Mitochondria Different-Phenotype (%)” value [11] was 29% and the “Population Mitotic Cells (%)” value [11] was 17%. The “Population Normal (%)” value [11] was 97%, the “Population Pyknosed Nuclei (%)” value [11] was 19% and the “Population Tubulin-Different-Phenotype (%)” value [11] was 3%. For the same compound, the “Total Cell Count” value [11] was 290, the “Population Apoptotic (%)” value [12] was 75% and the “Population Fragmented Nuclei (%)” value [12] was 12%. For the same compound, the “Population Healthy Nuclei (%)” value [12] was 71%, the “Population Membrane Permeable-Phenotype (%)” value [12] was 22% and the “Population Mitochondria Different-Phenotype (%)” value [12] was 31%. The “Population Mitotic Cells (%)” value [12] was 24%, the “Population Pyknosed Nuclei (%)” value [12] was 15% and the “Population Tubulin-Different-Phenotype (%)” value [12] was 18%. For the same compound, the “Total Cell Count” value [12] was 219.
